The values below come from ChEMBL document CHEMBL4373640, “Synthesis and antitumor activity of aza-brazilan derivatives containing imidazolium salt pharmacophores” (Medchemcomm, 2019).

One may read the IC50 as the point on the concentration scale where inhibition reaches its midpoint.

Assay [1] in a line: Induction of apoptosis in human SMMC-7221 cells assessed as necrotic cells at 4 uM after 48 hrs by AnnexinV-FITC/propidium iodide staining based FACSCalibur flow cytometry analysis (reference value: 2.34 %). The assay is classed as functional. In general terms: In flow cytometry, cells or beads pass a laser one at a time.
Assay [2] can be described thus: Induction of apoptosis in human SMMC-7221 cells assessed as viable cells at 8 uM after 48 hrs by AnnexinV-FITC/propidium iodide staining based FACSCalibur flow cytometry analysis (reference value: 89.8 %). The assay is classed as functional. The settings on record: SMMC-7221, 48 h, read-out: Activity.
Assay [3] can be described thus: Induction of apoptosis in human SMMC-7221 cells assessed as early apoptotic cells at 8 uM after 48 hrs by AnnexinV-FITC/propidium iodide staining based FACSCalibur flow cytometry analysis (reference value: 0.106 %). The assay is classed as functional.
A short description of assay [4]: Induction of apoptosis in human SMMC-7221 cells assessed as early apoptotic cells at 4 uM after 48 hrs by AnnexinV-FITC/propidium iodide staining based FACSCalibur flow cytometry analysis (reference value: 0.106 %). The assay is classed as functional.
A short description of assay [5]: Induction of apoptosis in human SMMC-7221 cells assessed as viable cells at 1 uM after 48 hrs by AnnexinV-FITC/propidium iodide staining based FACSCalibur flow cytometry analysis (reference value: 89.8 %). The assay is classed as functional. The note with it: SMMC-7221, 48 h, read-out: Activity.
Assay [6] in a line: Induction of apoptosis in human SMMC-7221 cells assessed as viable cells at 2 uM after 48 hrs by AnnexinV-FITC/propidium iodide staining based FACSCalibur flow cytometry analysis (reference value: 89.8 %). Type of assay: functional. The settings on record: SMMC-7221, 48 h, read-out: Activity.
The subject of assay [7] is NCM460. The experiment in a line: Cytotoxicity against human NCM460 cells assessed as reduction in cell viability after 48 hrs by MTS assay. Type of assay: cell-based. The settings on record: NCM460, 48 h. The essentials:
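Cells (5 × 10^3 per well) were plated 12 h before treatment, then exposed continuously to compound for 48 h. MTS was added, with 1–4 h incubation at 37 °C and OD read at 490 nm. IC50 is the concentration cutting OD by 50% versus untreated cells, taken from dose–response curves. Values are the mean of three independent determinations.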

Assay [8] in a line: Cell cycle arrest in human SMMC-7221 cells assessed as accumulation at sub-G1 phase at 1 uM after 24 hrs by propidium iodide/RNase A staining based FACSCalibur flow cytometry analysis (reference value: 4.03 +/- 0.47 %). The assay is classed as functional.
Assay [9] can be described thus: Induction of apoptosis in human SMMC-7221 cells assessed as necrotic cells at 1 uM after 48 hrs by AnnexinV-FITC/propidium iodide staining based FACSCalibur flow cytometry analysis (reference value: 2.34 %). Type of assay: functional.
Assay [10] in a line: Induction of apoptosis in human SMMC-7221 cells assessed as late apoptotic cells at 2 uM after 48 hrs by AnnexinV-FITC/propidium iodide staining based FACSCalibur flow cytometry analysis (reference value: 7.7 %). The assay is classed as functional.

In the case of `COc1cccc2c1N(CCCn1c[n+](Cc3ccc(C)cc3)c3cc(C)c(C)cc31)C[C@@H]1Cc3ccc(Br)cc3[C@H]21.[Br-]`, the Activity is reported as 7.08% in assay [1]; 0.157% in [3]; 0.919% in assay [4]; 1.32% in assay [8]; 5.66% in assay [9]; 16% in assay [10]. The viability at 8 µM in assay [2] turned out to be 5.16%. Moreover, the viability at 1 µM in assay [5] was 79.2%. In [6], the viability at 2 µM is 77.7%. Also, the IC50 in assay [7] came out at 1.97 µM.
